HSF1 inh = HSF1 inhibitors in luciferase reporter cells, primary screen, cell-based, NIH3T3, luminescence; NIH3T3-HGL HSE-luciferase, MG132-induced, luminescence 8 h; stronger effect = lower value; activity change, negative = inhibition, % at 7.5 µM (by protocol); 300,000 compounds, 0.77% hits; AID 2098, 2009;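 active = more than half of replicate wells show activity change below -50%, luminescence cut by over half; inconclusive = some wells, but at most half, below -50%; inactive = no replicate well below -50%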;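 note: luciferase reports HSF-1 transcriptional activity via heat shock element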
HSF1 activator = HSF-1 activators, primary screen, NIH3T3-HGL cells, MG132 stress, luminescence, single point | NIH3T3-HGL HSF-1 luciferase reporter, 8 h; 100% = twice DMSO control signal | 300,000 compounds, 1.7% hits | activation, % at 9 µM;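 active = mean replicate activation of at least 50% with a set share of replicates each reaching 50%; inconclusive = only one of those two conditions met; inactive = mean below 50% and too few replicates reaching it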
TbHK1 inh = Trypanosoma brucei hexokinase 1 inhibitors, primary screen, biochemical, G6PDH-coupled NADH absorbance, MLSCN library; hexokinase 1 [Trypanosoma brucei]; recombinant TbHK1, G6PDH-coupled NADH A340; inhibition, % at 10 µM; 220,000 compounds, 0.11% hits;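 active = inhibition of 50% or more in the single-dose primary screen; inactive = inhibition below 50%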
HSP90 refold inh = HSP90 inhibitors, primary screen, cell lysate, luminescence; Heat shock protein HSP 90 (rabbit reticulocyte lysate; luciferase refolding); Rabbit reticulocyte lysate, luciferase refolding luminescence, 3 h; inhibition, % at 5.6 µM; 290,000 compounds, 0.91% hits; AID 1789, 2009;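 active = inhibition above the screen-wide mean plus 3 SD, computed separately per campaign, cut at about 16% in these data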;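 note: inhibitors lower the luminescence because luciferase stays unfolded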
HKDC1 inhibitor = HKDC1 hexokinase inhibitors, primary screen, biochemical, fluorescence, uHTS | recombinant HKDC1, G6PDH/diaphorase resazurin coupled fluorescence | inhibition, % at 20 µM | 340,000 compounds, 0.16% hits;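 active = inhibition above about 35% when tested at 20 µM, limit read from the data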
Target sequence (Q2TB90 whole entry, looked up): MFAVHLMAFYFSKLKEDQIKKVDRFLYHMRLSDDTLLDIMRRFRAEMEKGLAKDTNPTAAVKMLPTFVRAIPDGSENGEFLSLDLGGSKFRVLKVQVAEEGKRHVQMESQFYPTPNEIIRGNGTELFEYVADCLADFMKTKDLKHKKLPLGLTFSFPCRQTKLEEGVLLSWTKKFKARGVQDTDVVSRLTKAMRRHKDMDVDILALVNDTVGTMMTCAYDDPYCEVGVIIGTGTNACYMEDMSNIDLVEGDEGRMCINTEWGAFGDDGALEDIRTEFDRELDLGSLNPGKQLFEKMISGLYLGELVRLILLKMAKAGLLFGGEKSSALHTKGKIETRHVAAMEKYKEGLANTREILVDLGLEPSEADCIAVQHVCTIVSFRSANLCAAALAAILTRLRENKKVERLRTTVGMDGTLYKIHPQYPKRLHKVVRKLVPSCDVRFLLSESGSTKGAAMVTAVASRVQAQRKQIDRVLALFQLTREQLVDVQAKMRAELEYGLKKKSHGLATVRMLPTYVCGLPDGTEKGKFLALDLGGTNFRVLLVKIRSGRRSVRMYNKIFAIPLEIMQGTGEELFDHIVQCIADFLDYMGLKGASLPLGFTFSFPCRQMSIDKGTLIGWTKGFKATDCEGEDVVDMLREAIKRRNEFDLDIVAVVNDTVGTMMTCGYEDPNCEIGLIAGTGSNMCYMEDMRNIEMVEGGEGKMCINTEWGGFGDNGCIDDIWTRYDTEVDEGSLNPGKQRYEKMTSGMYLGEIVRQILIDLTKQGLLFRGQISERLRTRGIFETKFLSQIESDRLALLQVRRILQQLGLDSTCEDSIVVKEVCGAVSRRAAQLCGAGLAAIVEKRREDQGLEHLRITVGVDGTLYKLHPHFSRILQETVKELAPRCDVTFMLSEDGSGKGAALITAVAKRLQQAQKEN
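Material – in-house recombinant HK5 (HKDC1) enzyme · Quantity – HKDC1 at 5 µg/mL · Buffer or medium – pH 8.0 Tris buffer with 10 mM MgCl2 · Reagent – glucose with 1 mM ATP · Dosing – single 20 µM dose · Times – reaction time 90 min, room temperature, protected from light · Technique – resorufin fluorescence at 613 nm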
Hsp70 act = Hsp70 transcriptional activators, primary screen, cell-based, HeLa, Hsp70 promoter luciferase, luminescence, 10 µM; HeLa Hsp70 promoter luciferase reporter; scaled: vehicle 0, proteasome-inhibitor control 100%; activation, % at 10 µM; 200,000 compounds, 0.04% hits;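 active = activation above the mean across all tested compounds plus 3 SD, cutoff set per campaign, cut at about 5.5% in these data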
Each line names hits and unclear results; the compound was inactive in the other large screens. This is a sample that favours compounds with a hit; in the whole collection about 3.1% have one here.

CCn1ncc(Br)c1C(=O)Nc1ccc(C(C)C)cc1	HSF1 activator 58.9 (no result: TbHK1 inh, Hsp70 act)
Cc1cccc(-n2cc(CN3CCN(Cc4nccn4C)CC3)c(-c3cccc(F)c3)n2)c1	HSF1 activator 65
N#Cc1cccc(NC(=O)Nc2cccs2)c1	none
CCCCC(=O)NC(c1ccc(N(C)C)cc1)c1ccc2cccnc2c1O (centres undefined)	HSP90 refold inh 19 (no result: TbHK1 inh, Hsp70 act)
Cc1ccc(-c2cc(C(F)F)nc(S(C)(=O)=O)n2)cc1	HSF1 activator 305
COC(=O)c1ccc(COc2ccccc2/C=C(\C#N)C(=O)Nc2c(C)cccc2C)cc1	HSF1 activator 148
CCn1c(SCC(=O)Nc2oc(C)c3c(C)n[nH]c(=O)c23)nc2sc(C)c(C)c2c1=O	HSF1 inh -71.3 (no result: TbHK1 inh, HSP90 refold inh, Hsp70 act)
CC(C)(C)C(=O)NC(=S)NNC(=O)c1sc2ccccc2c1Cl	HSF1 inh -69
CCOc1ccc(N2C(=O)/C(=C\c3ccc(O)c(OC)c3)S(=O)(=O)C2c2cccc([N+](=O)[O-])c2)cc1 (centres undefined)	HSF1 activator 112
CN(/C(=N\S(=O)(=O)c1ccccc1)C(F)(F)F)c1ccccc1	HSF1 inh -56
Clc1ccc(-n2ncc3c(NCc4cccs4)ncnc32)cc1	HSF1 activator 56.7
CCOc1ccc2nc(NC(=O)Nc3cccs3)sc2c1	HSF1 activator 80
CC(C)(O)C#Cc1ccc(C(=O)Nc2ccc3c(c2)OCO3)s1	HSF1 activator 60.3 (no result: TbHK1 inh, Hsp70 act)
CCCCn1c(N)c(N(CCOC)C(=O)c2ccc(-n3c(C)ccc3C)cc2)c(=O)[nH]c1=O	none (no result: TbHK1 inh, HSP90 refold inh, Hsp70 act)
CNC(=S)N(CCc1c(C)[nH]c2ccc(F)cc12)Cc1cccnc1	HSF1 inh -86 (no result: TbHK1 inh, Hsp70 act)
COc1ccc(N=C2C(=Nc3ccc(OC)cc3)N(c3ccc(N(C)C)cc3)C(=S)N2c2ccc(OC)cc2)cc1	HSF1 activator 63
CNC(=O)[C@H]1O[C@@H](n2cnc3c(NCc4cccc(I)c4)ncnc32)[C@H](O)[C@@H]1O	none (no result: HSF1 inh, HSF1 activator, TbHK1 inh, HSP90 refold inh, Hsp70 act)
Nc1cc(-c2nn[nH]n2)ccc1F	none
COc1ccccc1C(=O)NCc1ccc(-c2nc3ccccc3s2)cc1	HSF1 inh -59
CCOC(=O)CCC(NC(=O)c1ccc(Nc2nc3ccccc3nc2C(=O)OCC)cc1)C(=O)OCC (centres undefined)	none (no result: HSF1 inh, HSF1 activator, TbHK1 inh, HSP90 refold inh, Hsp70 act)
CC(NC(=O)c1sc2ccccc2c1Cl)C1CCCO1 (centres undefined)	HSF1 activator 69
CCOC(=O)[C@@H]1[C@H]2COc3ccccc3[C@@H]2N2C(=O)N(c3ccc(C(F)(F)F)cc3)C(=O)[C@]12C	none (no result: TbHK1 inh, HSP90 refold inh, Hsp70 act)
O=C(O)c1ccc(N2C(=O)CC(N3CCN(c4cccc(C(F)(F)F)c4)CC3)C2=O)cc1 (centres undefined)	HSF1 inh -56 (no result: TbHK1 inh, Hsp70 act)
OC(COCC1CC=CCC1)Cn1cnc2ccccc21 (centres undefined)	none
COc1ccc(CN2CCSc3sccc3C2=O)cc1	none (no result: TbHK1 inh, Hsp70 act)
Cc1ccc(-c2cnc(SCC(=O)N3CCCc4ccccc43)n2C)cc1	none (no result: HSF1 inh, HSF1 activator)
CCOc1cccc(/C=C(/C#N)c2nc3ccccc3[nH]2)c1OCC(=O)O	none (no result: TbHK1 inh, Hsp70 act)
CNC[C@H]1Oc2ccc(NC(=O)Nc3ccccc3)cc2CC(=O)N([C@H](C)CO)C[C@H]1C	none (no result: HSF1 inh, HSF1 activator, TbHK1 inh, HSP90 refold inh, Hsp70 act)
CCO[C@@H]1OC(C(=O)N2CCN(Cc3ccc4c(c3)OCO4)CC2)=C[C@H](c2ccc(Br)cc2)[C@H]1CCCO	none
CN(CCOc1ccccc1)C(=S)Nc1ccc(OC(F)F)cc1	none (no result: TbHK1 inh, Hsp70 act)
CN(C)CCNc1ccc2ncn3c4ccc(O)cc4c(=O)c1c23	none (no result: HSF1 inh, HSF1 activator, TbHK1 inh, HSP90 refold inh, Hsp70 act)
COC(=O)c1sccc1NC(=O)/C=C\c1ccc(Cl)cc1Cl	none (no result: HSF1 inh, HSF1 activator)
COCC(C)NC(=O)c1ccc2nc(-c3ccccc3)c(-c3ccccc3)nc2c1 (centres undefined)	HSF1 inh -81 (no result: TbHK1 inh, Hsp70 act)
O=C(COc1ccccc1)NCCSCc1ccccc1Cl	HSF1 activator 70
O=C(N/N=C/c1cccnc1)c1ccc(NC(=O)c2cccc(Cl)c2)cc1	none (no result: TbHK1 inh, Hsp70 act)
CC(C)c1ccc(NC(=O)c2ccc(NC3=NC4CS(=O)(=O)CC4S3)cc2)cc1 (centres undefined)	none (no result: TbHK1 inh, Hsp70 act)
COc1ccc(-c2nnc(Nc3ccc(CC(N)=O)cc3)c3ccccc23)cc1	HSF1 activator 57
CCOc1ccc(S(=O)(=O)NCCc2cn3ccccc3n2)cc1	none (no result: TbHK1 inh, Hsp70 act)
Oc1ccc(-c2nc3ccc4ccccc4c3c3c2CCC3)cc1O	HSF1 activator 61
CCOC(=O)CSc1cc(-c2ccccc2)nc2ncnn12	HSF1 activator 75 (no result: Hsp70 act)
CCCNC(=O)NC1CCCCCCC1	none
COc1cccc(OC)c1OCCNCC1COc2ccccc2O1 (centres undefined)	HSF1 activator 52.9 (no result: TbHK1 inh, HSP90 refold inh, Hsp70 act)
Cc1occc1C(=O)Nc1ccc(OCc2ccccc2)cc1	HSF1 activator 56.1
CCOC(=O)N1CCC(N2C(=O)c3ccccc3C2Nc2cc(C(=O)OC)cc(C(=O)OC)c2)CC1 (centres undefined)	HSF1 inh -78
O=C(c1cccs1)N(Cc1cccc(Cl)c1)C1CCS(=O)(=O)C1 (centres undefined)	none
COc1cc(OC)c(NC(=O)CCCn2c(=O)oc3ccccc32)cc1Cl	none
CCOC(=O)N1CCC(N(CCN(C)C)C(=S)Nc2cccc(SC)c2)CC1	none
CS(=O)(=O)c1nc(-c2ccco2)cc(C(F)(F)F)n1	HSF1 inh -74.1 (no result: HKDC1 inhibitor)
COCCN(C(=O)COC(=O)/C=C/c1ccc(C(F)(F)F)cc1)c1c(N)n(Cc2ccccc2)c(=O)[nH]c1=O	HSF1 inh -67 (no result: TbHK1 inh, HSP90 refold inh, Hsp70 act)
CCOC(=O)/C(=N/Nc1ccc(Cl)cc1)Sc1nnnn1-c1ccc(C)cc1	HSF1 activator 73.7
O=c1[nH]c(C2CCN(S(=O)(=O)c3cccc([N+](=O)[O-])c3)CC2)nc2c1nnn2Cc1ccccc1	HSF1 activator 61 (no result: TbHK1 inh, Hsp70 act)
C=CCNC(=S)Nc1sc2c(c1C(=O)OCC)CCN(C(=O)OCC)C2	HSF1 activator 61
CN(Cc1ccc(Cl)c(Cl)c1)C(=O)C1CSC2(C)CCC(=O)N12 (centres undefined)	none (no result: HSF1 inh, HSF1 activator, TbHK1 inh, HSP90 refold inh, Hsp70 act)
O=C(O)CC1Sc2nnc(COc3ccc(Cl)cc3)n2N=C1c1ccccc1 (centres undefined)	none (no result: TbHK1 inh, Hsp70 act)
Cc1ccc(-c2cc(-c3ccccc3)nc(Cl)n2)cc1	none
CCn1nnc2cc(C(=O)Nc3cc(OC)cc(OC)c3)ccc21	none (no result: TbHK1 inh, HSP90 refold inh, Hsp70 act)
Clc1ccc(-n2nnnc2Sc2ncnc3sccc23)cc1	HSF1 activator 128.9
O=C(C=Cc1ccccc1Cl)c1ccccc1	none (no result: HSF1 inh, HSF1 activator, TbHK1 inh, HSP90 refold inh, Hsp70 act)
CCn1c(Cn2nnc(-c3ccccc3)n2)nnc1SCC(=O)Nc1cccc(C)c1C	HSF1 activator 76.5
COCCN(Cc1ccccc1)C(=O)C1CCN(C(=O)Nc2ccccc2)CC1	none (no result: HSF1 inh, HSF1 activator, TbHK1 inh, HSP90 refold inh, Hsp70 act)

Compound activity as filed in PubChem.
